Source: PMC3321063 (Bioorganic & medicinal chemistry letters, 2012)
“Also recorded” adds a separate entry of the source.

How the values were obtained:
[1] = tested on: intracellular γ-secretase; conditions: previous studies; cited from earlier work
PS1-NTF = PS1-NTF (Homo sapiens, UniProt P49768); format: binding; conditions: HeLa membranes; for PS1-NTF photolabeling: irradiation ~350 nm
Procedure, shortened: (§1)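 HeLa membranes (800 μg/1.2 mL PBS) incubated 1 h at 37 °C with clickable photoprobe (20 nM) with or without competing GSI (1 μM), then irradiated at ~350 nm for 30 min at 4 °C and pelleted. Click reaction in PBS: TCEP 1.0 mM, CuSO4 1.0 mM, TBTA 0.1 mM, biotin-azide 0.1 mM, 1 h RT with agitation. Pelleted membranes solubilized in RIPA, streptavidin-enriched, SDS-PAGE, Western blot.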

[2] = molecular target: T1, signal peptide peptidase (SPP) (Homo sapiens, UniProt Q8TCT9); format: binding; conditions: HeLa membranes, probe 20 nM
T1 sequence (Q8TCT9 1-377): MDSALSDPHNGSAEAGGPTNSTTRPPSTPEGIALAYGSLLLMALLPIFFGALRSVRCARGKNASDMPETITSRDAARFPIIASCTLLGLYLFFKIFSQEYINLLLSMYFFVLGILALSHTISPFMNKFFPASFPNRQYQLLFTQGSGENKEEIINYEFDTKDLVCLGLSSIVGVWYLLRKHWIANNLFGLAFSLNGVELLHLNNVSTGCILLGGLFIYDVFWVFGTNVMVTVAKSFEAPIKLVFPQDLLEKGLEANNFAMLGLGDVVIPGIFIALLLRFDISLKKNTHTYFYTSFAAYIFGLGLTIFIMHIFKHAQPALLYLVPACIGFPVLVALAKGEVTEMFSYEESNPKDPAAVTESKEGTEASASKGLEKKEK
Procedure, shortened: as §1

PS1-CTF = PS1-CTF (Homo sapiens, UniProt P49768); format: binding; conditions: HeLa membranes, probe 20 nM
Procedure, shortened: as §1

| SPP photolabeling [2] | Compound | PS1-NTF photolabeling (PS1-NTF; probe 20 nM) | other results |
| --- | --- | --- | --- |
|  | CC(C)C[C@H](NC(=O)[C@H](Cc1ccccc1)C[C@@H](O)[C@H](Cc1ccccc1)NC(=O)c1ccc(C(=O)c2ccccc2)cc1)C(=O)N[C@@H](Cc1ccccc1)C(=O)NCCCCCNC(=O)CCCC[C@@H]1SC[C@@H]2NC(=O)N[C@@H]21 [compound 2] |  | cell penetration (plasma membrane, access to intracellular γ-secretase) [1]: cannot |
| minimal labeling of SPP | C#CCCCCNC(=O)[C@H](Cc1ccccc1)NC(=O)[C@H](CC(C)C)NC(=O)[C@H](Cc1ccccc1)C[C@@H](O)[C@H](Cc1ccccc1)NC(=O)c1ccc(C(=O)c2ccccc2)cc1 [compound 4] | efficient PS1-NTF photolabeling; also recorded: strongly labeled PS1-NTF vs. CTF | labeling efficiency of PS1-NTF relative to 2 (fold less) (PS1-NTF; probe 20 nM, after click reaction with biotin-azide): 2–3 fold |
| significant labeling of SPP | C#CCCCCNC(=O)[C@H](Cc1ccc(C(=O)c2ccccc2)cc1)NC(=O)[C@H](CC(C)C)NC(=O)[C@H](Cc1ccccc1)C[C@@H](O)[C@H](Cc1ccccc1)NC(=O)OC(C)(C)C [compound 5] | minimal PS1-NTF labeling | PS1-CTF photolabeling (PS1-CTF): expected preference for PS1-CTF |
|  | CC(C)C[C@H](NC(=O)[C@H](Cc1ccccc1)C[C@@H](O)[C@H](Cc1ccccc1)NC(=O)OC(C)(C)C)C(=O)N[C@@H](Cc1ccccc1)C(N)=O [compound 1, reference compound] |  | blocking of PS1-NTF labeling by competitor (PS1-NTF; competitor 1 μM, probe 2 or 4): PS1-NTF labeling was blocked |
